# NF-kB expr up: NF-kB expression increase, human neuronal cells. NF-kB reporter expression; stronger effect = higher value. fold change at 12.5 µM. 1.6% of 190,000 active. AID 1239; in the data active = fold change above about 3.3
# STAT1 blocker: inhibitors of IFN-gamma induced STAT1 signaling; inhibition, % at 5.5 µM; NIH 3T3 STAT1-luciferase reporter, luminescence; 0.35% of 200,000 active;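 active = inhibition above a set limit, the mean inhibition across all tested compounds plus 3 SD, cut at about 34% in these data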
# STAT3 blocker: STAT3 signaling inhibition; 0.89% of 190,000 active; U3A cells, IL-6 STAT3-luciferase reporter, luminescence; host cell line lacks STAT1; inhibition, % at 5.5 µM;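 active = inhibition above the mean inhibition across all screened compounds plus 3 SD, cut at about 44% in these data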
# STAT1 act-1: increases IFN-gamma driven STAT1 reporter signal. NIH 3T3 STAT1-luciferase reporter, luminescence; 100% = IFN-gamma alone, no compound. activation (% of control), % at 5.5 µM. 2.6% of 200,000 active. AID 932;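 active = activation above the screen-wide mean activation plus 3 SD, cut at about 130% in these data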
# STAT3 act-1: activators of IL-6 induced STAT3 signaling; U3A cells, IL-6 STAT3-luciferase reporter, luminescence; 100% = signal with IL-6 EC80 alone; activation (% of control), % at 5.6 µM; 0.91% of 190,000 active; AID 871;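 active = activation above the screen-wide mean of compound activation plus 3 SD, cut at about 130% in these data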
#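 Material: human U3A cells carrying STAT3-luciferase construct. Measured by: reporter luminescence signal. Timing: compound 1 h, then IL-6 6 h at 37 °C.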
# APP 5'UTR act: activates APP 5'UTR luciferase reporter; SH-SY5Y APP 5'UTR luciferase reporter, luminescence; zero percent = DMSO vehicle wells; activation, % at 2 µM; 1% of 190,000 active; AID 1276;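 active = activation above a set limit, based on mean plus 3 SD of controls, cut at about 140% in these data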
# STAT3 act-2: confirmation of STAT3 signaling activators. shares compounds with STAT3 act-1. U3A STAT3-luciferase reporter, IL-6 potentiation, luminescence; U3A cells lack STAT1; 100 means same as IL-6 alone. potentiation (% of control), % at 5.7 µM. 64% of 1,200 active;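 active = percent activation of the STAT3 luciferase reporter above a set limit taken from the earlier primary screen, cut at about 130% in these data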
# NFkB act STAT3ct: counter-screen for STAT3 activators: NF-kappaB activation. shares compounds with STAT3 act-1. human cells, NF-kappaB reporter activation. activation (% of control), % at 5.7 µM. 11% of 1,200 active. AID 1309; in the data active = activation above about 120%;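 also: reporter induced by TNF-alpha stimulation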
# STAT1 act-2: counter-screen for STAT3 activators: STAT1 activation; activation (% of control), % at 5.7 µM; shares compounds with STAT3 act-1; NIH 3T3 STAT1-luciferase reporter, IFN-gamma, luminescence; 13% of 1,200 active;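 active = activation above the solvent-only control well mean plus 3 SD, set per screening run, cut at about 120% in these data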
# Numbers stand for hits; i = inactive; nt = not tested or not shown. An excerpt weighted towards active compounds, which were near 5.1% of everything screened.
SMILES,NF-kB expr up,STAT1 blocker,STAT3 blocker,STAT1 act-1,STAT3 act-1,APP 5'UTR act,STAT3 act-2,NFkB act STAT3ct,STAT1 act-2
CC1=CCC2C(=O)N(CCc3c[nH]c4ccccc34)C(=O)C2C1 (stereo not drawn),i,i,i,i,142,i,i,i,i
O=C(Cc1cccs1)Nc1ccccn1,i,i,i,i,157,i,137,i,i
c1ccc(CSc2nnc(-c3ccncc3)o2)cc1,i,i,i,i,i,i,nt,nt,nt
N/C(=N\OC(=O)Cc1ccccc1)c1cccnc1,i,i,i,i,i,i,nt,nt,nt
CNc1nc(-c2c[nH]c3ccccc23)cs1,i,i,i,i,161,i,152,i,i
Cc1nc2ccccc2c2oc(C(=O)NCc3ccccn3)cc12,i,i,i,i,i,i,nt,nt,nt
CSc1ccc(CN(C)C(C)C(=O)NCc2ccccc2)cc1 (stereo not drawn),i,i,i,i,i,i,nt,nt,nt
Cc1cccc(NC(=S)NC(=O)c2cccs2)n1,i,i,i,i,141,i,138,i,i
CCOc1ccccc1-c1n[nH]c(=S)o1,i,i,i,i,173.4,i,156.0,i,i
O=C(O)/C(=C\c1ccc(Br)cc1)c1ccc(S(=O)(=O)N2CCCCC2)s1,i,i,i,i,i,i,nt,nt,nt
CCN(C(=O)COC(=O)/C=C/c1ccccc1[N+](=O)[O-])C1CCS(=O)(=O)C1 (stereo not drawn),i,i,i,i,149.2,i,141.1,i,i
COC(=O)[C@@]1(Cc2ccc(F)cc2)[C@H]2c3cc(C(=O)N(C)C)n(Cc4nc5ccccc5[nH]4)c3C[C@H]2CN1C(=O)c1ccccc1,i,i,i,i,i,i,nt,nt,nt
CN(C)S(=O)(=O)c1ccc(C(=O)Oc2cc(=O)[nH]c3ccccc23)cc1,i,i,i,i,154,i,i,i,i
CCC(=O)NC(=S)Nc1ccc(-c2nc3ccc(C)cc3s2)cc1,i,i,i,i,i,i,nt,nt,nt
Cc1ccc(S(=O)(=O)Nc2ccc(-c3cn4ccc(C)cc4n3)cc2)cc1,i,i,i,i,i,i,nt,nt,nt
O=C(NC(NC(=S)Nc1cccc(Cl)c1)C(Cl)(Cl)Cl)OCc1ccccc1 (stereo not drawn),i,i,i,i,i,i,nt,nt,nt
Clc1ccccc1OCc1nc(-c2ccc(Br)o2)no1,i,i,i,i,136.7,i,i,i,125.4
CC(=O)Nc1ccc(OCC(=O)N(CC(C)C)C2CCS(=O)(=O)C2)cc1 (stereo not drawn),i,i,i,i,i,i,nt,nt,nt
O=C(N/N=C/c1ccc(Br)cc1)c1ccccc1-n1cccc1,i,i,i,i,148,i,i,i,i
O=C(O)c1ccc(CNC(=O)c2ccc(C(F)(F)F)cc2)cc1,i,i,i,i,149,i,168,i,i
CCOC(=O)c1cnc(-c2ccccc2)nc1N(C)C,i,i,i,i,173,i,155,i,136
c1ccc(CNc2nc(-c3cccnc3)cs2)cc1,i,i,i,i,i,i,nt,nt,nt
O=C1C(=C(c2ccccc2)c2ccccc2)Nc2ccccc21,i,i,i,i,146.8,i,139.4,i,i
Fc1ccccc1C1c2[nH]c3ccccc3c2CCN1CCCn1cccn1 (stereo not drawn),nt,i,i,i,144,i,i,i,i
CCCc1nc2oc3cc(OC)ccc3c(=O)c2c(=O)n1Cc1ccco1,i,i,i,i,i,i,nt,nt,nt
SMILES,NF-kB expr up,STAT1 blocker,STAT3 blocker,STAT1 act-1,STAT3 act-1,APP 5'UTR act,STAT3 act-2,NFkB act STAT3ct,STAT1 act-2
CCn1c(/C=C2\C(=O)N(C)c3ccccc32)nc2ccccc2c1=O,i,i,i,i,137,i,i,i,i
COC(=O)c1cccc(NC(=O)CCCOc2cccc(C)c2)c1,i,i,i,i,136,i,i,i,i
O=C(CC1NCCNC1=O)Nc1cccc([N+](=O)[O-])c1 (stereo not drawn),i,i,i,i,i,i,nt,nt,nt
CCC(=O)Nc1cc(-c2cc3ccccc3oc2=O)ccc1OC,i,i,i,i,i,i,nt,nt,nt
CC1CCCN(S(=O)(=O)c2ccccc2[N+](=O)[O-])C1 (stereo not drawn),i,i,i,i,i,i,nt,nt,nt
CC(C)CC1c2[nH]c3ccccc3c2CCN1C(=O)C1CCOCC1 (stereo not drawn),i,i,i,i,i,i,nt,nt,nt
COc1cc(/C=C2\SC(N)=NC2=O)ccc1OCC(=O)Nc1ccc(C)cc1,i,i,i,i,643,i,435,130,i
Cc1c(CN2CCc3c([nH]c4ccccc34)C2CC(C)C)cnn1C (stereo not drawn),i,i,i,i,138.6,i,143.1,i,i
Cc1oc2c(cc(NS(=O)(=O)c3cccs3)c3ccccc32)c1C(=O)OC(C)C,i,i,i,i,154,i,i,i,i
CC(=O)n1cc(C(C[N+](=O)[O-])SCCN)c2ccccc21 (stereo not drawn),i,i,i,i,141,i,138,i,i
O=c1cc(-c2ccccc2)[nH]n1-c1nc2ccccc2s1,i,i,i,i,138.4,i,i,126.2,i
NNc1nc2c(Cl)ccc(Cl)c2s1,i,i,i,i,146,i,i,i,i
Cc1ccc2[nH]c3c(=O)n4c(nc3c2c1)SCC4,i,i,i,i,i,i,nt,nt,nt
CCc1cc2c(NCCC(=O)O)nc(C)nc2s1,i,i,i,i,157.9,i,140.0,i,i
O=C(NCc1ccncc1)c1ccc(Oc2ccccc2)cc1,i,i,i,i,i,i,nt,nt,nt
O=C(Nc1c(C(=O)O)[nH]c2ccccc12)NC1CCCCC1,i,i,i,i,164,i,159,i,i
Nc1nc(CSc2nc3ccccc3[nH]2)cs1,i,i,i,i,i,i,nt,nt,nt
N#C/C(=C\c1ccc(-c2cccc([N+](=O)[O-])c2)o1)c1nnc(N2CCOCC2)n1-c1ccccc1,i,i,i,i,i,i,nt,nt,nt
CCCNC(=O)CSCc1nc(-c2ccc(SC)cc2)oc1C,i,i,i,i,i,i,nt,nt,nt
O=C(COc1ccccc1Cl)Nc1cc(Cl)ccc1O,i,i,i,i,166.0,i,161.2,i,i
CCCCOP(=O)(OCCCC)C1(NS(=O)(=O)c2ccccc2)C=CC(=O)c2ccccc21 (stereo not drawn),i,i,i,i,144,i,i,i,i
COC(=O)c1ccccc1NC1=C/C(=N\S(=O)(=O)c2cccs2)c2ccccc2C1=O,i,i,i,i,137,i,i,i,i

# Screens: PubChem BioAssay, several laboratories
